# Measured values: ChEMBL document CHEMBL1649165, “Activity profile in vitro of micafungin against Spanish clinical isolates of common and emerging species of yeasts and molds” (2009)
# Assays:
# Format in all cases: functional
# Geotrichum candidum = assay: Antimicrobial activity against Galactomyces geotrichum by broth microdilution method
# Trichosporon dermatis = assay: Antimicrobial activity against Trichosporon dermatis by broth microdilution method; settings: Cutaneotrichosporon dermatis
# Method in brief: (§1)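 Nonfermentative yeast clinical isolates (Rhodotorula, Trichosporon) tested by broth microdilution. The EUCAST yeast recommendations were followed strictly, with one minor modification to improve growth. MIC was read as the endpoint.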
# [Candida] intermedia = Antimicrobial activity against Candida intermedia by broth microdilution method; settings: Sungouiella intermedia
# Method in brief: (§2)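 Clinical isolates from human patients, tested by broth microdilution using the AFST-EUCAST reference procedure for fermentative yeasts. The MIC was read per that reference method.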
# Aspergillus niger = assay: Antimicrobial activity against Aspergillus niger by broth microdilution method
# Method in brief: (§3)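 Clinical mould isolates, tested by broth microdilution using the AFST-EUCAST reference method for filamentous fungi. For echinocandins, the endpoint was the minimum effective concentration: the lowest drug concentration giving aberrant hyphal growth, read with an inverted microscope.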
# Candida parapsilosis = assay: Antimicrobial activity against Candida parapsilosis by broth microdilution method; settings: Lodderomyces parapsilosis; method in brief: as §2
# Kluyveromyces marxianus = assay: Antimicrobial activity against Candida kefyr by broth microdilution method; method in brief: as §2
# Aureobasidium pullulans = assay: Antimicrobial activity against Aureobasidium pullulans by broth microdilution method
# Paecilomyces variotii = assay: Antimicrobial activity against Paecilomyces variotii by broth microdilution method
# Method in brief: (§4)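 Filamentous fungus clinical isolates tested by the AFST-EUCAST reference broth microdilution method for moulds. For echinocandins, the endpoint was the minimum effective concentration: the lowest drug concentration giving aberrant hyphal growth, read with an inverted microscope.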
# Papiliotrema laurentii = assay: Antimicrobial activity against Cryptococcus laurentii by broth microdilution method
# Method in brief: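 Clinical isolates of nonfermentative yeasts, tested by broth microdilution following EUCAST recommendations. The only change from that method was a minor modification to improve growth.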
# [1] = Antimicrobial activity against Rhizopus microsporus by broth microdilution method; method in brief: as §4
# Trichoderma = assay: Antimicrobial activity against Trichoderma spp. by broth microdilution method; method in brief: as §4
# Aspergillus ochraceus = assay: Antimicrobial activity against Aspergillus ochraceus by broth microdilution method; method in brief: as §3
# Aspergillus sclerotiorum = assay: Antimicrobial activity against Aspergillus sclerotiorum by broth microdilution method; method in brief: as §3
# Rhodotorula glutinis = assay: Antimicrobial activity against Rhodotorula glutinis by broth microdilution method; method in brief: as §1
# Magnusiomyces capitatus = assay: Antimicrobial activity against Dipodascus capitatus by broth microdilution method
# Aspergillus flavus = assay: Antimicrobial activity against Aspergillus flavus by broth microdilution method; method in brief: as §3
# Lomentospora prolificans = assay: Antimicrobial activity against Scedosporium prolificans by broth microdilution method; method in brief: as §4
# Trichosporon ovoides = assay: Antimicrobial activity against Trichosporon ovoides by broth microdilution method; method in brief: as §1
# Yarrowia lipolytica = assay: Antimicrobial activity against Yarrowia lipolytica by broth microdilution method
# Fusarium verticillioides = assay: Antimicrobial activity against Fusarium verticillioides by broth microdilution method; method in brief: as §4
# Alternaria alternata = assay: Antimicrobial activity against Alternaria alternata by broth microdilution method; method in brief: as §3
# Fusarium oxysporum = assay: Antimicrobial activity against Fusarium oxysporum by broth microdilution method; method in brief: as §3
# Diutina rugosa = assay: Antimicrobial activity against Candida rugosa by broth microdilution method; method in brief: as §2
# Aspergillus glaucus = assay: Antimicrobial activity against Aspergillus glaucus by broth microdilution method; method in brief: as §3
# Lewia infectoria = assay: Antimicrobial activity against Alternaria infectoria by broth microdilution method; method in brief: as §3
# Rhodotorula mucilaginosa = assay: Antimicrobial activity against Rhodotorula mucilaginosa by broth microdilution method; method in brief: as §1
# Aspergillus terreus = assay: Antimicrobial activity against Aspergillus terreus by broth microdilution method; method in brief: as §3
# Nakaseomyces glabratus = assay: Antimicrobial activity against Candida glabrata by broth microdilution method; method in brief: as §2
# Aspergillus nidulans = assay: Antimicrobial activity against Aspergillus nidulans by broth microdilution method; method in brief: as §3
# Wickerhamomyces anomalus = assay: Antimicrobial activity against Candida pelliculosa by broth microdilution method; settings: Hansenula anomala; method in brief: as §2
# Rhizopus arrhizus = assay: Antimicrobial activity against Rhizopus oryzae by broth microdilution method; method in brief: as §4
# Penicillium = assay: Antimicrobial activity against Penicillium spp. by broth microdilution method; method in brief: as §4
# Aspergillus fumigatus = assay: Antimicrobial activity against Aspergillus fumigatus by broth microdilution method; method in brief: as §3
# Torulaspora delbrueckii = assay: Antimicrobial activity against Candida coliculosa by broth microdilution method; method in brief: as §2
# [2] = system: Meyerozyma guilliermondii; assay: Antimicrobial activity against Candida guilliermondii by broth microdilution method; method in brief: as §2
# Fusarium reticulatum = assay: Antimicrobial activity against Fusarium reticulatum by broth microdilution method; method in brief: as §4
# Fusarium equiseti = assay: Antimicrobial activity against Fusarium equiseti by broth microdilution method; method in brief: as §3
# Aspergillus sydowii = assay: Antimicrobial activity against Aspergillus sydowii by broth microdilution method; method in brief: as §3
# [Candida] inconspicua = Antimicrobial activity against Candida inconspicua by broth microdilution method; settings: Pichia inconspicua; method in brief: as §2
# Fusarium proliferatum = assay: Antimicrobial activity against Fusarium proliferatum by broth microdilution method; method in brief: as §3
# Hortaea werneckii = assay: Antimicrobial activity against Hortaea werneckii by broth microdilution method
compound,measurement,setting,value
C[C@@H]1[C@H](O)[C@@H](C)/C=C/C=C/C=C/C=C/C=C/C=C/C=C/[C@H](O[C@@H]2O[C@H](C)[C@@H](O)[C@H](N)[C@@H]2O)C[C@@H]2O[C@](O)(C[C@@H](O)C[C@@H](O)[C@H](O)CC[C@@H](O)C[C@@H](O)CC(=O)O[C@H]1C)C[C@H](O)[C@H]2C(=O)O [AMPHOTERICIN B],MIC50,Geotrichum candidum,0.25 µg/mL
same,MIC90,Geotrichum candidum,0.5 µg/mL
same,MIC50,Trichosporon dermatis,0.5 µg/mL
same,MIC90,Trichosporon dermatis,8 µg/mL
same,MIC50,[Candida] intermedia,0.12 µg/mL
same,MIC90,[Candida] intermedia,1 µg/mL
same,MIC50,Aspergillus niger,0.25 µg/mL
same,MIC90,Aspergillus niger,0.25 µg/mL
same,MIC50,Candida parapsilosis,0.12 µg/mL
same,MIC90,Candida parapsilosis,0.25 µg/mL
same,MIC50,Kluyveromyces marxianus,0.25 µg/mL
same,MIC90,Kluyveromyces marxianus,0.5 µg/mL
same,MIC50,Aureobasidium pullulans,0.25 µg/mL
same,MIC90,Aureobasidium pullulans,1 µg/mL
same,MIC50,Paecilomyces variotii,0.03 µg/mL
same,MIC90,Paecilomyces variotii,0.5 µg/mL
same,MIC50,Papiliotrema laurentii,0.5 µg/mL
same,MIC90,Papiliotrema laurentii,8 µg/mL
same,MIC50,[1],2 µg/mL
same,MIC90,[1],> 16 µg/mL
same,MIC50,Trichoderma,0.5 µg/mL
same,MIC90,Trichoderma,> 16 µg/mL
same,MIC50,Aspergillus ochraceus,0.5 µg/mL
same,MIC90,Aspergillus ochraceus,> 16 µg/mL
same,MIC50,Aspergillus sclerotiorum,0.5 µg/mL
same,MIC90,Aspergillus sclerotiorum,> 16 µg/mL
same,MIC50,Rhodotorula glutinis,0.5 µg/mL
same,MIC90,Rhodotorula glutinis,8 µg/mL
same,MIC50,Magnusiomyces capitatus,0.5 µg/mL
same,MIC90,Magnusiomyces capitatus,0.5 µg/mL
same,MIC50,Aspergillus flavus,1 µg/mL
same,MIC90,Aspergillus flavus,2 µg/mL
same,MIC50,Lomentospora prolificans,> 16 µg/mL
same,MIC90,Lomentospora prolificans,> 16 µg/mL
same,MIC50,Trichosporon ovoides,0.5 µg/mL
same,MIC90,Trichosporon ovoides,8 µg/mL
same,MIC50,Yarrowia lipolytica,0.5 µg/mL
same,MIC90,Yarrowia lipolytica,0.5 µg/mL
same,MIC50,Fusarium verticillioides,2 µg/mL
same,MIC90,Fusarium verticillioides,4 µg/mL
same,MIC50,Alternaria alternata,0.5 µg/mL
same,MIC90,Alternaria alternata,> 16 µg/mL
same,MIC50,Fusarium oxysporum,1 µg/mL
same,MIC90,Fusarium oxysporum,2 µg/mL
same,MIC50,Diutina rugosa,0.12 µg/mL
same,MIC90,Diutina rugosa,1 µg/mL
same,MIC50,Aspergillus glaucus,0.5 µg/mL
same,MIC90,Aspergillus glaucus,> 16 µg/mL
same,MIC50,Lewia infectoria,0.06 µg/mL
same,MIC90,Lewia infectoria,> 16 µg/mL
same,MIC50,Rhodotorula mucilaginosa,0.12 µg/mL
same,MIC90,Rhodotorula mucilaginosa,0.5 µg/mL
same,MIC50,Aspergillus terreus,1 µg/mL
same,MIC90,Aspergillus terreus,4 µg/mL
same,MIC50,Nakaseomyces glabratus,0.12 µg/mL
same,MIC90,Nakaseomyces glabratus,0.25 µg/mL
same,MIC50,Aspergillus nidulans,1 µg/mL
same,MIC90,Aspergillus nidulans,4 µg/mL
same,MIC50,Wickerhamomyces anomalus,0.12 µg/mL
same,MIC90,Wickerhamomyces anomalus,1 µg/mL
same,MIC50,Rhizopus arrhizus,0.5 µg/mL
same,MIC90,Rhizopus arrhizus,2 µg/mL
same,MIC50,Penicillium,0.5 µg/mL
same,MIC90,Penicillium,2 µg/mL
same,MIC50,Aspergillus fumigatus,0.25 µg/mL
same,MIC90,Aspergillus fumigatus,0.5 µg/mL
same,MIC50,Torulaspora delbrueckii,0.12 µg/mL
same,MIC90,Torulaspora delbrueckii,1 µg/mL
same,MIC50,[2],0.06 µg/mL
same,MIC90,[2],0.5 µg/mL
same,MIC50,Fusarium reticulatum,0.5 µg/mL
same,MIC90,Fusarium reticulatum,> 16 µg/mL
same,MIC50,Fusarium equiseti,0.5 µg/mL
same,MIC90,Fusarium equiseti,> 16 µg/mL
same,MIC50,Aspergillus sydowii,1 µg/mL
same,MIC90,Aspergillus sydowii,2 µg/mL
same,MIC50,[Candida] inconspicua,0.12 µg/mL
same,MIC90,[Candida] inconspicua,1 µg/mL
same,MIC50,Fusarium proliferatum,2 µg/mL
same,MIC90,Fusarium proliferatum,4 µg/mL
same,MIC50,Hortaea werneckii,0.25 µg/mL
same,MIC90,Hortaea werneckii,1 µg/mL
